ChEMBL document CHEMBL3351425, “Lactones from Ficus auriculata and their effects on the proliferation function of primary mouse osteoblasts in vitro” (2014)

What was measured:
Assay type in all cases: functional, Osteoblast
[1] = Induction of cell proliferation in osteoblasts (unknown origin) at 1 uM after 48 hrs by MTT assay relative to untreated control
Outline: (§1)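 Primary mouse osteoblasts were seeded at 2 × 10^3 cells/well and cultured 24 h, then exposed to compound for 48 h. MTT (5.0 mg/ml) was added for a further 4 h at 37 °C, and formazan was dissolved in DMSO. OD was read at 570 nm. Viability = (OD sample − blank)/(OD untreated control − blank) × 100. The blank was cell-free medium.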

[2] = Induction of cell proliferation in osteoblasts (unknown origin) at 10 uM after 48 hrs by MTT assay relative to untreated control; outline: as §1
[3] = Induction of cell proliferation in osteoblasts (unknown origin) at 100 uM after 48 hrs by MTT assay relative to untreated control; outline: as §1

## COC1=CC(=O)C=C2CCCCCCC[C@@H](C)OC(=O)[C@@]21O
[1]
  Activity: -7.91%
[2]
  Activity: -43.92%
[3]
  Activity: -68.32%

## COC1=CC(=O)C=C2CCCC(=O)CCC[C@@H](C)OC(=O)[C@@]21O
[1]
  Activity: 10%
[2]
  Activity: 8.94%
[3]
  Activity: 2.61%

## C[C@@H]1CCCCCCCc2cc(O)cc(O)c2C(=O)O1
[1]
  Activity: 1.67%
[2]
  Activity: -4.54%
[3]
  Activity: 19.48%

## COc1cc(O)cc2c1C(=O)O[C@H](C)CCC(=O)CCCC2
[1]
  Activity: 2.87%
[2]
  Activity: -4.29%
[3]
  Activity: 3.28%

## COc1cc(O)cc2c1C(=O)O[C@H](C)CCCCCCC2
[1]
  Activity: 3.45%
[2]
  Activity: 14.19%
[3]
  Activity: 51.55%

## COc1cc(O)cc2c1C(=O)O[C@H](C)CC[C@@H](O)CCCC2
[1]
  Activity: 3.97%
[2]
  Activity: -6.67%
[3]
  Activity: 2.1%

## [F-].[Na+] [SODIUM FLUORIDE]
[1]
  Activity: 12.15%
[2]
  Activity: 18.76%
[3]
  Activity: 22.54%

## COC1=CC(=O)C=C2CCCCC(=O)CC[C@@H](C)OC(=O)[C@@]21O
[1]
  Activity: 12.54%
[2]
  Activity: 10.92%
[3]
  Activity: 19.62%
